From paper PMC3285107 (ACS medicinal chemistry letters, 2012)
Entries after “also recorded” stand apart in the source; their conditions may differ.

Assays:
[1] = system: RGS4; experiment: FCPIA: inhibition of Gαo binding to RGS4; settings: for activity at RGS4: result in words
How it was run: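 Primary FCPIA screen for inhibition of Gαo binding to RGS4, run in parallel against RGS8, its closest sequence relative, to assess selectivity. IC50 values are averages of two independent experiments. Calculated ΔpIC50 mean error: 0.2 for RGS4, 0.14 for RGS8.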

[2] = Aqueous solubility; assay type: physicochemical; settings: result in words
[3] = system: M3 muscarinic receptors in HEK293T cells; experiment: Carbachol-stimulated Ca2+ transient; assay type: cell-based; settings: compound 10 μM, carbachol 10 nM, HEK cells with human M3 receptor
How it was run: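 HEK-293 cells stably expressing human M3 muscarinic receptor, plated overnight, then loaded with Fluo4-NW for 30 min at 37 °C. Test compound added at 10 μM (1% DMSO). After […] minutes, baseline fluorescence read on a plate reader. Carbachol (10 nM final) injected, and the rise in intracellular Ca2+ expressed as percentage of baseline Ca2+ level.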

[4] = system: cysteine protease papain; settings: result in words; cited from earlier work

Sequence of RGS4 (P49798 whole entry): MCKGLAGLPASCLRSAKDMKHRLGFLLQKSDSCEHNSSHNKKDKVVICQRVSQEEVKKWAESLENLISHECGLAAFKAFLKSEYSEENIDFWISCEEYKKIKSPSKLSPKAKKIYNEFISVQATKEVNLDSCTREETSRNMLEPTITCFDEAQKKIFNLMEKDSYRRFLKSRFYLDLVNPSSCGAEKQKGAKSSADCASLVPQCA

SMILES: COc1ccc(Cn2c(=O)sn(-c3ccc(C)cc3)c2=O)cc1 [compound 7]
- selectivity for RGS4 versus RGS8 [1]: > 1000 fold

SMILES: CCCCn1c(=O)sn(CC)c1=O [11b]
- aqueous solubility [2]: high solubility; also recorded: excellent aqueous solubility
- effect on carbachol-induced Ca2+ transient [3]: no effect; also recorded: no calcium transient

SMILES: Cc1ccc(-n2sc(=O)n(Cc3cccc(Cl)c3)c2=O)cc1 [compound 5]
- selectivity for RGS4 versus RGS8 [1]: > 1000 fold

SMILES: Cc1ccc(-n2sc(=O)n(Cc3ccc(F)cc3)c2=O)cc1 [1a]
- inhibition of papain [4]: failing to inhibit
- effect on carbachol-induced Ca2+ transient [3]: nearly completely abolished

SMILES: Cc1ccc(Cn2sc(=O)n(Cc3ccc(F)cc3)c2=O)cc1 [1i]
- selectivity for RGS4 versus RGS8 [1]: near three orders of magnitude

SMILES: CCn1sc(=O)n(CCOC)c1=O [compound 13]
- aqueous solubility [2]: further improved solubility
- effect on carbachol-induced Ca2+ transient [3]: no effect
- selectivity for RGS4 versus RGS8 [1]: > 600 fold

SMILES: Cc1ccc(Cn2c(=O)sn(-c3ccc(C)cc3)c2=O)cc1 [compound 4]
- selectivity for RGS4 versus RGS8 [1]: > 1000 fold

SMILES: Cc1ccc(C2=CC(=O)N(Cc3ccccc3)C2=O)cc1 [compound 15]
- activity at RGS4 [1]: neither 14 or 15 displayed activity

SMILES: Cc1ccc(Cn2sc(=O)n(Cc3ccccc3)c2=O)cc1 [2i]
- selectivity for RGS4 versus RGS8 [1]: near three orders of magnitude

SMILES: Cc1ccc(-n2sc(=O)n(Cc3ccc(Cl)cc3)c2=O)cc1 [compound 3]
- selectivity for RGS4 versus RGS8 [1]: > 1000 fold

SMILES: Cc1ccc(CN2C(=O)CN(c3ccc(C)cc3)C2=O)cc1 [compound 14]
- activity at RGS4 [1]: neither 14 or 15 displayed activity
